From ChEMBL document CHEMBL4052792, “3-Hydroxykynurenine, a Tryptophan Metabolite Generated during the Infection, Is Active Against Trypanosoma cruzi” (ACS Med Chem Lett, 2017)
Active and inactive are the calls of the source. No cut-off for these calls is given here.

What was measured:
Trypanosoma cruzi [1] = assay: Trypanostatic activity against Trypanosoma cruzi Tulahuen amastigotes infected in BALB/C mouse bone marrow derived macrophages assessed as formation of low electrodense structures in parasite cytoplasm at 20 uM after 24 hrs by transmission electron microscopic analysis; assay type: functional
How it was run: (§1)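 Bone marrow-derived macrophages were infected for 24 h, then exposed to 20 μM for 24 h or left untreated. Intracellular amastigote ultrastructure was examined by transmission electron microscopy, covering mitochondrion, nucleus, kinetoplast, flagellum, flagellar pocket, subpellicular microtubules and cytoplasmic structures.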

Jurkat [2] = assay: Cytotoxicity against human Jurkat cells assessed as reduction in cell viability at 1200 to 2000 uM after 48 hrs by trypan blue exclusion assay; assay type: cell-based
How it was run: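 Human PBMC and Jurkat cells were treated for 48 h with a range of 3-HK concentrations or left untreated. Viable cells were counted under light microscopy by trypan blue exclusion. Data are means ± SD of four independent experiments.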

Jurkat [3] = assay: Cytotoxicity against human Jurkat cells assessed as reduction in cell viability at 0.2 to 2000 uM after 24 hrs by trypan blue exclusion assay; assay type: cell-based
How it was run: (§2)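 Mammalian cells (human PBMC, Swan 71, Jurkat; bone marrow-derived macrophages; J774) were exposed to 3-HK at 0.2 to 2000 μM for 24 h. Viability was then scored by trypan blue exclusion.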

Trypanosoma cruzi [4] = assay: (§3) Trypanocidal activity against Trypanosoma cruzi Tulahuen amastigotes infected in BALB/C mouse bone marrow derived macrophages assessed as parasite infected macrophages at 1500 uM treated for 24 hrs followed by compound washout measured after 48 hrs by immunofluorescence assay (reference value: 26.84 +/- 7.81%); assay type: functional
Trypanosoma cruzi [5] = assay: Trypanostatic activity against Trypanosoma cruzi Tulahuen amastigotes infected in BALB/C mouse bone marrow derived macrophages assessed as effect in subpelicullar microtubules at 20 uM after 24 hrs by transmission electron microscopic analysis; assay type: functional; how it was run: as §1
Trypanosoma cruzi [6] = assay: Trypanostatic activity against Trypanosoma cruzi Tulahuen amastigotes infected in BALB/C mouse bone marrow derived macrophages assessed as effect on flagellar pocket at 20 uM after 24 hrs by transmission electron microscopic analysis; assay type: functional; how it was run: as §1
J774 = assay: Cytotoxicity against mouse J774 assessed as reduction in cell viability at 0.2 to 2000 uM after 24 hrs by trypan blue exclusion assay; assay type: cell-based; settings: j774, 24 h; how it was run: as §2
[7] = Induction of apoptosis in BALB/C mouse BMDM assessed as cells with hypodiploid DNA content at 8000 uM after 24 hrs by FITC/propidium iodide staining based flow cytometric analysis (reference value: 29.9%); assay type: functional
Trypanosoma cruzi [8] = assay: Trypanocidal activity against Trypanosoma cruzi Tulahuen amastigote forms infected in BALB/C mouse bone marrow derived macrophages assessed as decrease in parasite growth at 200 uM after 72 hrs by immunofluorescence assay; assay type: functional
How it was run: (§4)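 Macrophages were infected with trypomastigotes and treated with 3-HK for 24 h. Immunofluorescence counts were made at 72 h post-infection. Intracellular parasites per 200 cells were expressed relative to medium-treated cultures, and infected cells were counted among 200 macrophages. Data are means ± SD of four independent experiments.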

Trypanosoma cruzi [9] = assay: Trypanocidal activity against Trypanosoma cruzi Tulahuen amastigotes infected in BALB/C mouse bone marrow derived macrophages assessed as endocytic index at 20 uM treated for 24 hrs followed by compound washout measured after 48 hrs by immunofluorescence assay (reference value: 213.66 +/- 58.79); assay type: functional
Trypanosoma cruzi [10] = assay: Trypanocidal activity against Trypanosoma cruzi Tulahuen amastigotes infected in BALB/C mouse bone marrow derived macrophages assessed as endocytic index at 1800 uM treated for 24 hrs followed by compound washout measured after 48 hrs by immunofluorescence assay (reference value: 213.66 +/- 58.79); assay type: functional
Trypanosoma cruzi [11] = assay: Induction of mitochondrial membrane potential reduction in Trypanosoma cruzi Tulahuen trypomastigotes up to 4000 uM after 24 hrs by Rh123/propidium iodide staining-based flow cytometric analysis (reference value: 3.25 +/- 1.66%); assay type: functional; design: scale not given: the % may be the effect or the level left
How it was run: (§5)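 Trypomastigotes were treated with 3-HK for 24 h at 37 °C, then incubated with PI plus Rh123. Rh123 fluorescence was read by flow cytometry in PI-negative (live) parasites. The depolarized fraction was taken as the low-fluorescence M2 population. Index of variation = (treated median − control median)/control median. Three experiments were run.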

Trypanosoma cruzi [12] = assay: Trypanocidal activity against Trypanosoma cruzi Tulahuen amastigotes infected in BALB/C mouse bone marrow derived macrophages assessed as endocytic index at 800 uM treated for 24 hrs followed by compound washout measured after 48 hrs by immunofluorescence assay (reference value: 213.66 +/- 58.79); assay type: functional
Trypanosoma cruzi [13] = assay: Induction of mitochondrial membrane depolarization in Trypanosoma cruzi Tulahuen trypomastigotes at 8000 uM after 24 hrs by Rh123/propidium iodide staining-based flow cytometric analysis (reference value: 3.25 +/- 1.66%); assay type: functional; how it was run: as §5
Trypanosoma cruzi [14] = assay: as §3, with “0.2” for “1500”; assay type: functional
[15] = Induction of apoptosis in BALB/C mouse BMDM assessed as cells with hypodiploid DNA content at 2 uM after 24 hrs by FITC/propidium iodide staining based flow cytometric analysis (reference value: 29.9%); assay type: functional
Trypanosoma cruzi [16] = assay: Trypanocidal activity against Trypanosoma cruzi Tulahuen trypomastigotes assessed as reduction in parasites after 24 to 48 hrs by trypan blue assay; assay type: functional
How it was run: (§6)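 Bloodstream trypomastigotes were incubated at 37 °C in culture medium alone or with increasing doses for 24, 48 and 72 h. Parasite death was scored as percentage by trypan blue exclusion. Results are means ± SD of three independent experiments.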

Trypanosoma cruzi [17] = assay: Trypanocidal activity against Trypanosoma cruzi Tulahuen amastigotes infected in BALB/C mouse bone marrow derived macrophages assessed as endocytic index at 1500 uM treated for 24 hrs followed by compound washout measured after 48 hrs by immunofluorescence assay (reference value: 213.66 +/- 58.79); assay type: functional
Trypanosoma cruzi [18] = assay: Trypanocidal activity against Trypanosoma cruzi Tulahuen amastigotes infected in BALB/C mouse bone marrow derived macrophages assessed as endocytic index at 1200 uM treated for 24 hrs followed by compound washout measured after 48 hrs by immunofluorescence assay (reference value: 213.66 +/- 58.79); assay type: functional
Trypanosoma cruzi [19] = assay: Trypanocidal activity against Trypanosoma cruzi Tulahuen trypomastigotes assessed as increase in parasite death up to 72 hrs by trypan blue assay; assay type: functional; how it was run: as §6
Trypanosoma cruzi [20] = assay: Induction of mitochondrial membrane depolarization in Trypanosoma cruzi Tulahuen trypomastigotes at 2000 uM after 24 hrs by Rh123/propidium iodide staining-based flow cytometric analysis (reference value: 3.25 +/- 1.66%); assay type: functional; how it was run: as §5
Trypanosoma cruzi [21] = assay: Trypanocidal activity against Trypanosoma cruzi Tulahuen trypomastigotes infected in mouse whole blood assessed as viable trypomastigote cells at 20 uM after 96 hrs by trypan blue assay relative to control; assay type: functional
How it was run: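 Trypomastigotes were exposed to 20 μM in 100% whole blood at 37 °C. Viable parasites were counted after 24, 48, 72 and 96 h. Results are means ± SD of three independent experiments.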

Trypanosoma cruzi [22] = assay: as §3, with “1800” for “1500”; assay type: functional
Trypanosoma cruzi [23] = assay: as §3, with “2” for “1500”; assay type: functional
Trypanosoma cruzi [24] = assay: Trypanocidal activity against Trypanosoma cruzi Tulahuen amastigotes infected in BALB/C mouse bone marrow derived macrophages assessed as decrease in intracellular parasite growth after 72 hrs by immunofluorescence assay; assay type: functional, cell-based; how it was run: as §4

SMILES: Nc1c(O)cccc1C(=O)C[C@H](N)C(=O)O
- Activity (Trypanosoma cruzi [1]): Active
- Activity (Jurkat [2]): Toxic
- Activity (Jurkat [3]): Non-Toxic
- Activity (Trypanosoma cruzi [4]): 18.07%
- Activity (Trypanosoma cruzi [5]): inactive
- Activity (Trypanosoma cruzi [6]): inactive
- Activity (J774): Non-Toxic
- Activity [7]: 29.9%
- Activity (Trypanosoma cruzi [8]): Active
- Activity (Trypanosoma cruzi [9]): 51.74
- Activity (Trypanosoma cruzi [10]): 110.69
- Activity (Trypanosoma cruzi [11]): 8 - 12%
- Activity (Trypanosoma cruzi [12]): 99.39
- Activity (Trypanosoma cruzi [13]): 40.7%
- Activity (Trypanosoma cruzi [14]): 10.85%
- Activity [15]: 28.2%
- IC50 (Trypanosoma cruzi [16]): 200 to 1200 µM
- Activity (Trypanosoma cruzi [17]): 124.36
- Activity (Trypanosoma cruzi [18]): 106.06
- Activity (Trypanosoma cruzi [19]): Dose-dependent effect
- Activity (Trypanosoma cruzi [20]): 12.1%
- Activity (Trypanosoma cruzi [21]): 50%
- Activity (Trypanosoma cruzi [22]): 14.32%
- Activity (Trypanosoma cruzi [23]): 12.4%
- Activity (Trypanosoma cruzi [24]): Dose-dependent effect
